From article PMC7114156 (Antiviral Research, 2009)
Several values for one entry are separate records, joined by “and”; a condition that tells them apart may be missing. Equal entries are not always repeated. Where two headings read alike, the source gives them in different places.

Tests used:
W12 cells = assay: Apoptosis assay; assay type: cell-based, human; conditions: W12, 40 h exposure
Outline: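 Apoptosis read as cytoplasmic histone-associated DNA fragments with a Cell Death Detection ELISA kit. Exposure was 20 h for IM9 and MT4 and 40 h for W12 and U937. A405 was read kinetically at 30 °C, and the rate per hour came from linear regression of the linear portion. A Fas-activating antibody was the positive control.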

[1] = Bone marrow toxicity assay, granulocyte/macrophage progenitors; assay type: cell-based; conditions: human, granulocyte/macrophage bone marrow progenitor cells
HPV-31 = assay: HPV DNA by qPCR in CIN612 cells; assay type: cell-based
Vero cells = assay: Growth of uninfected Vero cells, MTS; assay type: cell-based, African Green monkey
Outline: (§1)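 Cells were plated in 96-well plates in medium holding serial dilutions of test compound, 1 nM to 10 μM, with DMSO ≤1% (v/v) final. Growth was read by MTS after 72 h at 37 °C: 2 h with reagent plus phenazine methosulfate, then A490. K and Imax came from a fit to a modified Hill equation. Vero cells are African Green monkey.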

MT4 cells = assay: Growth of MT4 cell line; assay type: cell-based, human; conditions: for EC50: K ∼ EC50
[2] = Bone marrow toxicity assay, erythroid progenitors; assay type: cell-based; conditions: human, erythroid bone marrow progenitor cells
episomal HPV-16 DNA = assay: Hybrid capture assay for HPV16 DNA in W12-20850 cells; assay type: cell-based
Outline: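 W12-20850 cells seeded at 7.5 × 10^3/well onto compound (100 to 0.001 μM), 4 days at 37 °C, 5% CO2. MTS growth read, then same cells lysed in 0.2N NaOH/1% Igepal. Episomal HPV-16 DNA measured by hybrid capture: 90 °C 6.5 min, 42 °C overnight, anti-digoxigenin HRP, chemiluminescence. HPV DNA/MTS ratio expressed as % of untreated control. Fit to modified Hill equation.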

EBV = assay: Lytic replication of EBV induced by sodium butyrate and PMA in P3HR1 cells; assay type: cell-based
W12-20850 cells [3] = assay: Growth of W12-20850 cells, MTS; assay type: cell-based, human
Outline: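 For the time course, test compound was added at time zero to cells growing in 96-well plates. Growth was followed as rate of MTS reduction over 3 days from day zero, with untreated controls alongside.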

W12-20850 cells [4] = assay: Growth of W12-20850 cells, actin DNA by qPCR; assay type: cell-based, human
[5] = test system: activated primary B cells; assay: Growth of activated primary B cells, CTG; assay type: cell-based, human; conditions: read-out: CC50, host primary cell growth, 72 h
B-LCL 5/2/1 = assay: Growth of B-LCL 5/2/1; assay type: cell-based, human
Huh7 = assay: Growth of Huh7, MTS; assay type: cell-based, human
Outline: as §1

HEK293 = assay: Growth of HEK293; assay type: cell-based, human
Outline: (§2)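 Cell lines carrying integrated viral genomes were plated in 96-well plates in medium with test compound. Growth was read by ATP luminescence (CellTiter-Glo) for HEK293 and WI38 VA13, and by MTS reduction (A490 after 2 h at 37 °C) for Namalwa, W12 20861, SiHa, Caski and HeLa. K and Imax came from a fit to a modified Hill equation.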

[6] = test system: a variety of unrelated viruses; assay: Replication of a variety of unrelated viruses in vitro; assay type: cell-based
SiHa = assay: Growth of SiHa; assay type: cell-based, human; conditions: 72 h
Outline: as §2

HFF cells = assay: Growth of uninfected HFF cells; assay type: cell-based, human
[7] = Growth of uninfected HFF cells; assay type: cell-based, human; conditions: human, HFF cells (fibroblasts)
Molt4 = assay: Growth of Molt4, MTS; assay type: cell-based, human
Outline: as §1

human keratinocyte (HKC) = assay: Growth of uninfected human keratinocytes; assay type: cell-based; conditions: 4 days
Outline: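 W12-20850 cells were seeded at 7.5 × 10^3 cells/well into 96-well plates containing test compound, 100 to 0.001 μM. Plates were held 4 days at 37 °C, 5% CO2. Growth was read by MTS (A490), and HPV16 DNA was then measured from the same cells. Uninfected human keratinocytes were run in parallel and read by MTS.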

HeLa = assay: Growth of HeLa; assay type: cell-based, human; conditions: 72 h
Outline: as §2

[8] = Growth of activated primary CD4 T cells, CTG; assay type: cell-based; conditions: human, CC50, host primary cell growth
[9] = test system: cell lines immortalized by non-viral transformation events; assay: Growth of cell lines immortalized by non-viral transformation events; assay type: cell-based; conditions: Homo sapiens, read-out: Median effect concentrations, range
Outline: as §1

W12 20861 = assay: Growth of W12 20861; assay type: cell-based, human; conditions: 72 h
Outline: as §2

HKC/HPV16 cells = assay: Growth of HKC/HPV16 cells, MTS; assay type: cell-based, human
[10] = Homo sapiens, read-out: K, Growth, MTS

O=C(N[C@@H]1CCCc2c1[nH]c1ccc(Cl)cc21)c1ccccn1 [GSK983, N-[(1R)-6-Chloro-2,3,4,9-tetrahydro-1H-carbazol-1-yl]-2-pyridinecarboxamide]
Apoptosis (W12 cells): apoptosis did not occur | CC50 [1]: 160000 nM | Imax, HPV DNA, qPCR (HPV-31; CIN612, HPV type 31): 86 ± 1% | Selectivity index (HPV-31; HPV DNA qPCR in CIN612 vs HKC): 16,600 ± 5,000 | EC50 (HPV-31; read-out: K, HPV DNA, qPCR): 2.4 ± 0.1 nM | Outcome of growth inhibition over time (Vero cells; data not shown): cytostasis | Imax, uninfected host cell growth, MTS (Vero cells; data of Fig. 3): 37% | Imax, Growth, MTS (Vero cells; kidney epithelial, 72 h, 4 titrations): 43 ± 1% | EC50 (MT4 cells; Homo sapiens, MT4, 72 h, read-out: K, cell line growth, MT4 (HTLV1), CTG, 72 h): 8 nM | Selectivity index (MT4 cells; MT4 (HTLV1) vs activated CD4 T cell): 7600 ± 1000 | EC50 (MT4 cells; read-out: K, cell line growth, MT4 (HTLV1), CTG, 72 h): 7.5 ± 0.6 nM | CC50 [2]: > 10000 nM | Imax, Ratio, HPV DNA/MTS (episomal HPV-16 DNA; W12-20850): 90 ± 2% | K, Ratio, HPV DNA/MTS (episomal HPV-16 DNA; W12-20850): 4.9 ± 0.5 nM | EC50 (episomal HPV-16 DNA; read-out: K, DNA, hybrid capture, W12-20850, HPV type 16, 4 days): 4.5 ± 0.3 nM | Susceptibility of lytic replication of EBV (EBV; at concentrations below 1 μM): not susceptible | Inhibition of lytic replication of EBV below 10 μM (EBV; below 10 μM, data not shown): No significant inhibition | Inhibition of lytic replication of EBV (EBV; induced by sodium butyrate and PMA in P3HR1 cells, data not shown): did not inhibit | EC50 (W12-20850 cells [3]; Homo sapiens, W12-20850, 96 h, read-out: K, Growth, MTS): 11 ± 2 nM | Outcome of growth inhibition over time (W12-20850 cells [3]; W12, 3 days, rate of MTS reduction): cytostasis | Imax, Growth, MTS (W12-20850 cells [3]; W12-20850, 4 days): 60% and 60 ± 7% | EC50 (W12-20850 cells [4]; Homo sapiens, W12-20850, read-out: K, Growth, Actin DNA, qPCR): 6 ± 0.4 nM | Imax, Growth, Actin DNA, qPCR (W12-20850 cells [4]; W12-20850): 60 ± 1% | CC50 [5]: > 10000 nM | Selectivity index (B-LCL 5/2/1; B-LCL 5/2/1 (EBV) vs activated B cell): >700 ± 15 | Imax, cell line growth (B-LCL 5/2/1; B-LCL 5/2/1 (EBV), CTG, 72 h): 93 ± 1% | EC50 (B-LCL 5/2/1; Homo sapiens, 72 h, read-out: K, cell line growth): 14 ± 0.3 nM | EC50 (Huh7; Homo sapiens, Huh-7, 72 h, read-out: K, growth, MTS): 41 ± 10 nM | Imax, Growth, MTS (Huh7; Huh7, liver epithelial, 72 h): 26 ± 1% | Imax, Growth, CTG (HEK293; HEK293, Adenovirus 5 integrated, 72 h): 52 ± 2% | EC50 (HEK293; Homo sapiens, HEK293, 72 h, read-out: K, Growth, CTG): 12 ± 2 nM | Observed maximum inhibition of viral DNA ([6]; productive or episomal infections): 86–99% | EC50 ([6]; read-out: EC50 values, replication of a variety of unrelated viruses in vitro): 5 to 20 nM | Imax, Growth, MTS (SiHa; HPV16 integrated): 39 ± 1.6% | EC50 (SiHa; [10]): 37 ± 6 nM | K, uninfected host cell growth, MTS (HFF cells; HFF, this experiment (Fig. 2), K ∼ CC50): 35,500 nM | Growth of the uninfected HFF, as measured by MTS (HFF cells; at concentrations below one micromolar): not inhibited | CC50 at 72 h [7]: 55000 nM | EC50 (Molt4; Homo sapiens, MOLT-4, 72 h, read-out: K, growth, MTS): 13 ± 1.3 nM | Imax, Growth, MTS (Molt4; Molt4, T lymphoblast, 72 h): 85 ± 2% | Imax, Growth, MTS (human keratinocyte (HKC)): ∼100% | K, Growth, MTS (human keratinocyte (HKC)): 40,000 ± 11,800 nM | Imax, Growth, MTS (HeLa; HPV 18 integrated): 50 ± 0.8% | EC50 (HeLa; [10]): 20 ± 2 nM | CC50 at 72 h [8]: 57000 nM | EC50 [9]: 10 to 50 nM | EC50 (W12 20861; [10]): 25 ± 9 nM | Imax, Growth, MTS (W12 20861; W12 20861, HPV16 integrated): 35 ± 2.8% | Imax, Growth, MTS (HKC/HPV16 cells; HKC/HPV16): 59 ± 1% | EC50 (HKC/HPV16 cells; [10]): 3 ± 0.4 nM
